In data set [1] the target is T1, Glycogen phosphorylase, liver form (Homo sapiens, UniProt P06737).
T1 sequence (P06737 whole entry): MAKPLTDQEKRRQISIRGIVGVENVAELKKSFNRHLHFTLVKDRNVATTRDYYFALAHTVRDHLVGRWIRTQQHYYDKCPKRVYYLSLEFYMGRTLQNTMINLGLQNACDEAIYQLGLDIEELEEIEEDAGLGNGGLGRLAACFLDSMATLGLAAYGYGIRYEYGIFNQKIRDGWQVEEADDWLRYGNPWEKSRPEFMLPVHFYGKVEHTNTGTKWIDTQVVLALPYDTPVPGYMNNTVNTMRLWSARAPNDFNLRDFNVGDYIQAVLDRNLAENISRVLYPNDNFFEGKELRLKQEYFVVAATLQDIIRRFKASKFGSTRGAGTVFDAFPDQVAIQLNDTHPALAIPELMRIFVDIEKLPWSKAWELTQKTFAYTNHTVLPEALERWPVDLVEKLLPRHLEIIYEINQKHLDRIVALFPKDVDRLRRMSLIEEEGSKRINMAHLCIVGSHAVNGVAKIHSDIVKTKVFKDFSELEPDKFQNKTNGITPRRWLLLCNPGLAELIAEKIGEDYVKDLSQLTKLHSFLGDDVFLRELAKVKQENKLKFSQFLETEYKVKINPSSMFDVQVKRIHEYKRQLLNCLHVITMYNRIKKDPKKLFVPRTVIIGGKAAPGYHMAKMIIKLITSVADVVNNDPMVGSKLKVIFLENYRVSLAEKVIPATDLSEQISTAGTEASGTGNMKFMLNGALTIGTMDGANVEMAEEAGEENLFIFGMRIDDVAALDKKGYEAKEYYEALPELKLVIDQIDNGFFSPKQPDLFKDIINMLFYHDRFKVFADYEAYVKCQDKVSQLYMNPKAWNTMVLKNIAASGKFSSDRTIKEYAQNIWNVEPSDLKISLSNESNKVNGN
The data set is described as follows: Inhibition of active form of human liver glycogen phosphorylase.

The subject of data set [2] is Mus musculus. In words: Hypoglycemic activity in db/db mouse assessed as reduction of plasma glucose at 30 mg/kg, po after 2 hrs relative to control. It is filed as functional. More on the design: scale not given: the % may be the effect or the level left. The procedure, abridged: (§1)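 Diabetic db/db mice were dosed orally. Plasma glucose was measured 2 h post-dose in drug-treated and vehicle-treated control animals. Activity is the percent decrease in plasma glucose versus the vehicle controls. Significance versus control was tested by Dunnett's test or Student's t-test.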

Data set [3] can be described thus: Volume of distribution in Sprague-Dawley rat at 1 mg/kg, iv. As to conditions: in vivo. More on the design: dose 1 mg/kg, route intravenous. Type of data set: ADME, organism-based. In outline:
(§2)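 Pharmacokinetics were determined in male SD rats after intravenous or oral administration.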

The nature of data set [4]: Oral bioavailability in Sprague-Dawley rat at 3 mg/kg. As to conditions: in vivo. It is filed as ADME, organism-based. The procedure, abridged: as §2
Data set [5] is described as follows: Cmax in Sprague-Dawley rat at 3 mg/kg, po. Type of data set: ADME, organism-based. More on the design: dose 3 mg/kg, route oral. As to conditions: in vivo. The procedure, abridged: as §2
The subject of data set [6] is Mus musculus. The data set is described as follows: Hypoglycemic activity in db/db mouse assessed as reduction of plasma glucose at 3 mg/kg, po after 2 hrs relative to control. Type of data set: functional. More on the design: scale not given: the % may be the effect or the level left. The procedure, abridged:
as §1

A short description of data set [7]: AUC (0 to infinity) in Sprague-Dawley rat at 3 mg/kg, po. It is filed as ADME, organism-based. More on the design: time infinity, dose 3 mg/kg, route oral. As to conditions: plasma. In outline:
as §2

The nature of data set [8]: Half life in Sprague-Dawley rat at 1 mg/kg, iv. Type of data set: ADME, organism-based. More on the design: dose 1 mg/kg, route intravenous. The note with it: in vivo. The procedure, abridged: as §2
For data set [9], the system named is Mus musculus. The data set is described as follows: Hypoglycemic activity in db/db mouse assessed as reduction of plasma glucose at 10 mg/kg, po after 2 hrs relative to control. It is filed as functional. More on the design: scale not given: the % may be the effect or the level left. In outline:
as §1

Data set [10] is described as follows: Tmax in Sprague-Dawley rat at 3 mg/kg, po. As to conditions: in vivo. It is filed as ADME, organism-based. More on the design: dose 3 mg/kg, route oral. The procedure, abridged:
as §2

In data set [11] the test system is Hepatocyte. The data set is described as follows: Inhibition of glucagon-induced glucose output in cultured rat primary hepatocytes. It is filed as functional, cell-based.
Data set [12] in a line: AUC (0 to infinity) in Sprague-Dawley rat at 1 mg/kg, iv. Type of data set: ADME, organism-based. More on the design: time infinity, dose 1 mg/kg, route intravenous. As to conditions: plasma. The procedure, abridged: as §2
Data set [13] can be described thus: Total clearance in Sprague-Dawley rat at 1 mg/kg, iv. It is filed as ADME, organism-based. More on the design: dose 1 mg/kg, route intravenous. The note with it: in vivo. The procedure, abridged: as §2

As for `CC1(C)CCc2cc(NC(=O)c3cc4cc(Cl)ccc4[nH]3)ccc2C1O` (configuration not stated), the IC50 – broadly, the concentration needed to halve the response being measured – in data set [1] was above 10000 nM.
Still for that read-out and setting: to `O=C(Nc1ccc2c(c1F)CCC(F)(F)C2O)c1cc2cc(Cl)ccc2[nH]1` (configuration not stated) belongs 48 nM.
On to `O=C(N[C@@H](Cc1ccc(F)cc1)C(=O)N1CCC(O)CC1)c1cc2cc(Cl)ccc2[nH]1`, for which the Activity in [2] is 24%.
With `O=C(Nc1c(F)cc2c(c1F)CCC(F)(F)[C@@H]2O)c1cc2cc(Cl)ccc2[nH]1`, in data set [3], the Vd (as a rule, a proportionality between amount in the body and measured concentration, not a real space) was determined as 18.1 L/kg. For the same molecule, the bioavailability – broadly, dose-corrected exposure relative to a reference, in per cent – in data set [4] was 100%. For the same molecule, the peak concentration (Cmax) (in general, the maximum level reached in the sampled fluid or tissue) in [5] came out at 785 ng/mL. The IC50 in data set [1] is 20 nM; in data set [11] it was 690 nM. In addition, the Activity in data set [6] was 14%; in data set [9] it was 26%. Also, the AUC(0-inf) (as a rule, the area under the concentration-time curve extrapolated to infinity) in [7] came out at 2780 ng·h/mL; in data set [12] it was 930 ng·h/mL. In data set [8], the half-life – broadly, the time in which the quantity being followed falls by half – was 12 h. For the same molecule, the Tmax (in general, the time at which the peak concentration occurs) in data set [10] is 0.5 h. The clearance (as a rule, the rate of elimination divided by the concentration) in data set [13] is 17.9 mL/min/kg.
In turn, `O=C(Nc1c(F)cc2c(c1F)CCC(F)(F)C2O)c1cc2cc(Cl)ccc2[nH]1` (configuration not stated) returned a half-maximal inhibitory concentration (IC50) in [1] of 36 nM.
Same read-out and setting: to `O=C(Nc1c(F)cc2c(c1F)CCC(F)(F)[C@H]2O)c1cc2cc(Cl)ccc2[nH]1` belongs 160 nM.
